Results taken from ChEMBL document CHEMBL3877273, “Synthesis and evaluation of N-substituted 2-amino-4,5-diarylpyrimidines as selective adenosine A1 receptor antagonists” (Eur J Med Chem, 2017).
pEC50, pIC50, pKi: −log10 of the molar value.

What was measured:
[1] = target: T1, Adenosine receptor A1 (Homo sapiens, UniProt P30542); experiment: Displacement of [3H]DPCPX from recombinant human adenosine A1 receptor expressed in CHO cell membranes after 1 hr by beta scintillation counting method
T1 sequence (P30542 whole entry): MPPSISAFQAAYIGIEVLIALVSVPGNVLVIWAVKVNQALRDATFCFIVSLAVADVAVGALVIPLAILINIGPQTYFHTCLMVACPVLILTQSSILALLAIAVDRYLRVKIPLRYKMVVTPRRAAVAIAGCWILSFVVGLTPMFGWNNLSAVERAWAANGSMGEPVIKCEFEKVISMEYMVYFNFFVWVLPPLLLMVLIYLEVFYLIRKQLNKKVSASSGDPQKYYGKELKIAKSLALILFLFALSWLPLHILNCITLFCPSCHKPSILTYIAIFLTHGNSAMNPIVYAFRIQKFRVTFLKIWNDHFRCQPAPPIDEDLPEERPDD

[2] = target: T2, Adenosine receptor A2a (Homo sapiens, UniProt P29274); experiment: Displacement of [3H]ZM241385 from recombinant human adenosine A2A receptor expressed in HEK293 cell membranes at 1 uM after 2 hrs by beta scintillation counting method relative to control
In short: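 Single-concentration screen on membranes from HEK293 cells stably expressing human A2A receptor. Test ligand at 1 µM, measured against specific [3H]ZM241385 binding and given as % displacement. Two independent experiments (n = 2), each value reported.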

[3] = target: T2, Adenosine receptor A2a; experiment: Displacement of [3H]ZM241385 from recombinant human adenosine A2A receptor expressed in HEK293 cell membranes after 2 hrs by beta scintillation counting method
In short: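 Membranes from HEK293 cells stably expressing human A2A receptor were used in radioligand competition with [3H]ZM241385. Ki was reported as mean ± SEM, n = 3.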

[4] = target: T3, Adenosine receptor A2b (Homo sapiens, UniProt P29275); experiment: Displacement of [3H]PSB603 from recombinant human adenosine A2B receptor expressed in CHO cell membranes after 1 hr by beta scintillation counting method
T3 sequence (P29275 whole entry): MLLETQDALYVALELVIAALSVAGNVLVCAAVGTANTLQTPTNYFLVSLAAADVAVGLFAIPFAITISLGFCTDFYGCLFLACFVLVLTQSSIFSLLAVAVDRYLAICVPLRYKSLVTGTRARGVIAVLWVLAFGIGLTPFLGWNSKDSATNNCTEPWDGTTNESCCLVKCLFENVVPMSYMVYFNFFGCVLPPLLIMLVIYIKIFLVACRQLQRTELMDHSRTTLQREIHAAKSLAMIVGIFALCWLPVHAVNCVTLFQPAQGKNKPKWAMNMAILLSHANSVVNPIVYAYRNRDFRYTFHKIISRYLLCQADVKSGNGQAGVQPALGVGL

[5] = target: T4, Adenosine receptor A3 (Homo sapiens) (UniProt P0DMS8); experiment: Displacement of [3H]PSB11 from recombinant human adenosine A3 receptor expressed in CHO cell membranes at 1 uM after 1 hr by […] method relative to control
T4 sequence (whole entry): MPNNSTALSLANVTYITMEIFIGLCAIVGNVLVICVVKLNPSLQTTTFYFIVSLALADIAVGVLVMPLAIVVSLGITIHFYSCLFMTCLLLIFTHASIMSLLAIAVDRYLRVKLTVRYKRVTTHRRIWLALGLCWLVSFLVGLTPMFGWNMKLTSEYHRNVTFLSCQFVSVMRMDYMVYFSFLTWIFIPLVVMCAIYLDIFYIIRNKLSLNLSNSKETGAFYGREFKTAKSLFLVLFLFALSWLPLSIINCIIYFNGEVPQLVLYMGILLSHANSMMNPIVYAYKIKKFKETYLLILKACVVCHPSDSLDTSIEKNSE

[6] = target: T1, Adenosine receptor A1; experiment: Inverse agonist activity at recombinant human adenosine A1 receptor expressed in CHO cell membranes assessed as […] of [35S]GTPgammaS binding preincubated for 30 mins followed by [35S]GTPgammaS addition measured after 90 mins by beta scintillation counting method; format: functional
[7] = target: T5, Adenosine receptor A2b (Homo sapiens) (UniProt P29275); experiment: Displacement of [3H]PSB603 from recombinant human adenosine A2B receptor expressed in CHO cell membranes at 1 uM after 1 hr by beta scintillation counting method relative to control
T5 sequence (whole entry): T3 sequence (P29275 whole entry)

T2 sequence (P29274 whole entry): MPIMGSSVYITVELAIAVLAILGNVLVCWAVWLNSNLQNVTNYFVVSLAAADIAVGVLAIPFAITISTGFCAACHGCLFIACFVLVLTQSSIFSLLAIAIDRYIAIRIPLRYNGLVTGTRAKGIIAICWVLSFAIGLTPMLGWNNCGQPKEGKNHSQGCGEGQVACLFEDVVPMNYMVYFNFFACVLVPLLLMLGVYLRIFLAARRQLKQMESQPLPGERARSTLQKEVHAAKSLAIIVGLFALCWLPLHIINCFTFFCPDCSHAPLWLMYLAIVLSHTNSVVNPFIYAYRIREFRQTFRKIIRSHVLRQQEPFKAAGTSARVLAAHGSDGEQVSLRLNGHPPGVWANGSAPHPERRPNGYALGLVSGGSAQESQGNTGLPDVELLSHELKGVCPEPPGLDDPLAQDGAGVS

Row | Structure (SMILES) | pKi [1] | pKi [3] | also measured
1 | OCCCNc1ncc(-c2cccc(Cl)c2)c(-c2ccccc2)n1 | 7.23 | – | inhibition [2]: 9.5%
2 | Nc1ncc(-c2ccc(O)c(O)c2)c(-c2ccccc2)n1 | 7.92 | 8.33 | –
3 | Nc1ncc(-c2ccnc(C3CC3)c2)c(-c2ccccc2)n1 | 8.75 | 7.44 | –
4 | Oc1ccc(-c2cnc(N[C@H]3CC[C@H](O)CC3)nc2-c2ccccc2)cc1Cl | – | 8.14 | –
5 | Nc1ncc(-c2cccc(C(F)(F)F)c2)c(-c2ccccc2)n1 | 7.85 | 7.01 | –
6 | Nc1ncc(-c2ccc(O)cc2)c(-c2ccccc2)n1 | 8.85 | 8.89 | –
7 | O[C@H]1CC[C@H](Nc2ncc(-c3ccnc(C4CC4)c3)c(-c3ccccc3)n2)CC1 | 8.97 | 7.19 | –
8 | Nc1ncc(-c2ccncc2)c(-c2ccccc2)n1 | 7.77 | 6.97 | –
9 | Clc1cccc(-c2cnc(NC3CCCC3)nc2-c2ccccc2)c1 | 7.03 | – | inhibition [2]: 23%
10 | COc1ccc(-c2cnc(N)nc2-c2ccccc2)cc1Cl | 7.02 to 7.52 | 6.60 | –
11 | O[C@H]1CC[C@H](Nc2ncc(-c3ccc4ccccc4c3)c(-c3ccccc3)n2)CC1 | – | – | pIC50 [4]: 6.00; inhibition [5]: 9%; pEC50 [6]: 6.78; inhibition [7]: 48%
12 | O[C@H]1CC[C@H](Nc2ncc(-c3cccc(Cl)c3)c(-c3ccccc3)n2)CC1 | 7.52 | – | inhibition [5]: 3%; inhibition [2]: 1.4%; pEC50 [6]: 6.56; inhibition [7]: 27%
13 | Nc1ncc(-c2ccc(Cl)c(Cl)c2)c(-c2ccccc2)n1 | 7.42 | – | inhibition [2]: 41%

Continued, in another order:

Row | pKi [1] | pKi [3] | Structure (SMILES) | also measured
14 | 7.26 | 6.92 | Nc1ncc(-c2cccc(Cl)c2)c(-c2ccccc2)n1 | –
15 | 6.97 | – | CCCC(=O)Nc1ncc(-c2cccc(Cl)c2)c(-c2ccccc2)n1 | –
16 | 6.98 | – | COc1ccc(-c2cnc(N)nc2-c2ccccc2)cc1OC | –
17 | 6.84 | – | Nc1ncc(-c2cccc(O)c2)c(-c2ccccc2)n1 | –
18 | 6.74 | – | OCCNc1ncc(-c2cccc(Cl)c2)c(-c2ccccc2)n1 | –
19 | 7.74 | 6.89 | Nc1ncc(-c2ccc3ccccc3c2)c(-c2ccccc2)n1 | –
20 | 6.89 | – | OCCCCNc1ncc(-c2cccc(Cl)c2)c(-c2ccccc2)n1 | inhibition [2]: 13%
21 | 9.34 | 8.89 | Nc1ncc(-c2ccc(O)c(Cl)c2)c(-c2ccccc2)n1 | –
22 | 7.27 | 6.81 | COc1cccc(-c2cnc(N)nc2-c2ccccc2)c1 | –
23 | 6.69 | – | Cc1cccc(-c2cnc(N)nc2-c2ccccc2)c1 | –
24 | 6.80 | – | Nc1ncc(-c2ccc(F)cc2)c(-c2ccccc2)n1 | –
